The record followed here is ChEMBL document CHEMBL1154776, “Probes for narcotic receptor mediated phenomena. 39. Enantiomeric N-substituted benzofuro[2,3-c]pyridin-6-ols: synthesis and topological relationship to oxide-bridged phenylmorphans” (J Med Chem, 2009).

The target in test [1] is T1, Mu-type opioid receptor (Homo sapiens, UniProt P35372). Nature of the test: biochemical. It is filed as cell-based, CHO.
The target in test [2] is Delta-type opioid receptor (Homo sapiens, UniProt P41143). Briefly: Displacement of [3H]DADLE from human recombinant delta opioid receptor expressed in CHO cells. In kind it is cell-based. An outline of the steps: (§1)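 Stably transfected CHO cells (hDOR-CHO for [3H]DADLE, hKOR-CHO for [3H]U69,593) grown in DMEM with 10% FBS and G-418 (0.10-0.2 mg/mL) under 5% CO2 at 37 °C. Monolayers harvested and frozen at −80 °C before membrane use; n=3.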

Test [3] concerns the target Kappa-type opioid receptor (Homo sapiens, UniProt P41145). Nature of the test: Displacement of [3H]U69593 from human recombinant kappa opioid receptor expressed in CHO cells. It is filed as cell-based. An outline of the steps: as §1
For orientation: Displacement assays read how much labelled ligand stays bound in the presence of the test substance.

The target of test [4] is T1, Mu-type opioid receptor. Nature of the test: Agonist activity at human recombinant mu opioid receptor expressed in CHO cells assessed as stimulation of [35S]GTPgammaS binding after 3 hrs by liquid scintillation counting relative to DAMGO. It is filed as functional, cell-based. The essentials:
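Same [35S]GTPγS membrane assay in hMOR-CHO: 50 pM radioligand, 10 μM GDP, 3 h at 25 °C, GF/B filtration, scintillation counting.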
(In general: Binding of GTPγS marks nucleotide exchange on a G protein.)

Test [5] concerns the target T1, Mu-type opioid receptor. Briefly: Agonist activity at human recombinant mu opioid receptor expressed in CHO cells assessed as stimulation of [35S]GTPgammaS binding after 3 hrs by liquid scintillation counting. In kind it is functional, cell-based. The essentials:
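hMOR-CHO membranes (50 μg protein) grown in DMEM/F-12 with 10% FBS and G-418. Incubated 3 h at 25 °C with 50 pM [35S]GTPγS in 50 mM Tris-HCl pH 7.4, 100 mM NaCl, 10 mM MgCl2, 1 mM EDTA, 1 mM DTT, 10 μM GDP and 0.1% BSA. Nonspecific binding defined with 40 μM GTPγS. Bound label separated on GF/B filters and scintillation counted; n=3.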

For test [6], the target named is T1, Mu-type opioid receptor. Particulars: CHO.

Sequence of Kappa-type opioid receptor (P41145 whole entry): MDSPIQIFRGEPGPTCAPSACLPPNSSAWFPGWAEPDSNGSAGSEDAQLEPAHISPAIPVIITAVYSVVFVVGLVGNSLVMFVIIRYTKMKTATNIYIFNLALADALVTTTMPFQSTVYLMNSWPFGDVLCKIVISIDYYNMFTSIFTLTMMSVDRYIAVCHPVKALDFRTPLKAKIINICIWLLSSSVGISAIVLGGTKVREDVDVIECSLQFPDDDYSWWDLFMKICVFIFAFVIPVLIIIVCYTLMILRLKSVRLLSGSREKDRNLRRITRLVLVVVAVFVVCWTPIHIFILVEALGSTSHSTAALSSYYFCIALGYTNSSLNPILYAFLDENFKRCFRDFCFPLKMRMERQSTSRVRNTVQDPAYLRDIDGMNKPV
Sequence of Delta-type opioid receptor (P41143 whole entry): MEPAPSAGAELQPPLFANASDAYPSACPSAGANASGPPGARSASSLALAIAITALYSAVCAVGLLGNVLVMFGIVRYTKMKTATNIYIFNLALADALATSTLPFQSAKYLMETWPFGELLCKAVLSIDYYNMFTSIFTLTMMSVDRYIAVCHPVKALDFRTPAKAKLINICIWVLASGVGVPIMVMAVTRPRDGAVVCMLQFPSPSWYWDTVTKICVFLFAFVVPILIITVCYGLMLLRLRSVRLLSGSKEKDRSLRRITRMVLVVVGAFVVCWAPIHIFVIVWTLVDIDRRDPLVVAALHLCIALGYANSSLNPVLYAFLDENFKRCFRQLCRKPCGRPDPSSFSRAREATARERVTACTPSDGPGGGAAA
T1 sequence (P35372 whole entry): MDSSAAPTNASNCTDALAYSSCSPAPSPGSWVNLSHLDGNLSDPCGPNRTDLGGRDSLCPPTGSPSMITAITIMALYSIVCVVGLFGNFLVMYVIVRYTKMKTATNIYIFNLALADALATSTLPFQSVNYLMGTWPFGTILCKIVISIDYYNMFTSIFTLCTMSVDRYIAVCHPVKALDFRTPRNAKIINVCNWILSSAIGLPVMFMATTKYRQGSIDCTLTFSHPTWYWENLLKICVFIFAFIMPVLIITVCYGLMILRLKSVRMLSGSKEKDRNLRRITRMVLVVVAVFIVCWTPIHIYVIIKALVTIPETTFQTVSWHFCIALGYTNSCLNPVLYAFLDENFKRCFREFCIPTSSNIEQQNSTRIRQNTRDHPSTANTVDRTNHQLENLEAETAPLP

On to `CC[C@]12CCN(C[C@H](O)c3ccccc3)C[C@H]1Oc1ccc(O)cc12`, for which the values for the Ki (at Mu-type opioid receptor [1]; in test [2]; in test [3]) were 1330 nM, 3100 nM and 9500 nM, respectively. Moreover, the Emax at Mu-type opioid receptor [4] came out at 36%.
Consider `CC[C@@]12CCN(C[C@@H](O)c3ccccc3)C[C@@H]1Oc1ccc(O)cc12`, for which the figures for the Ki (on Mu-type opioid receptor [1]; in test [2]; in test [3]) were 9.3 nM, 443 nM and 413 nM, respectively.
Consider `CC[C@]12CCN(C)C[C@H]1Oc1ccc(O)cc12`, for which the Ki at Mu-type opioid receptor [1] was determined as 1330 nM; in test [2], 4270 nM. The Emax at Mu-type opioid receptor [4] is 45%. Besides, on Mu-type opioid receptor [5], the ED50 stood at 241 nM.
At Mu-type opioid receptor [1], `CC[C@@]12CCNC[C@@H]1Oc1ccc(O)cc12` gave a Ki of 48 nM. Besides, the Ke at Mu-type opioid receptor [6] worked out at 95 nM.
Take `CC[C@@]12CCN(C[C@H](O)c3ccccc3)C[C@@H]1Oc1ccc(O)cc12`: the Ki was determined as 80 nM on Mu-type opioid receptor [1], 807 nM in test [2] and 1090 nM in test [3].
In the case of `CC[C@]12CCNC[C@H]1Oc1ccc(O)cc12`, affinity at Mu-type opioid receptor [1] was put at a Ki of 3500 nM. At Mu-type opioid receptor [4], the Emax is 97%. At Mu-type opioid receptor [5], the ED50 worked out at 150 nM.
Take `CC[C@]12CCN(CCc3ccccc3)C[C@H]1Oc1ccc(O)cc12`: the Ki on Mu-type opioid receptor [1] was found to be 200 nM; in test [2], 2690 nM; in test [3] it was 2320 nM. The maximal effect (Emax) on Mu-type opioid receptor [4] worked out at 84%. In addition, on Mu-type opioid receptor [5], the ED50 worked out at 24 nM.
Turning to `CC[C@@]12CCN(C)C[C@@H]1Oc1ccc(O)cc12`, the Ki on Mu-type opioid receptor [1] worked out at 15.9 nM; in test [2], 1350 nM; in test [3], 450 nM.
Take `CC[C@]12CCN(C[C@@H](O)c3ccccc3)C[C@H]1Oc1ccc(O)cc12`: the figures for the Ki (at Mu-type opioid receptor [1]; in test [2]) were 600 nM and 2490 nM, respectively. Further, the Emax at Mu-type opioid receptor [4] turned out to be 100%.

In general, Ki refers to the dissociation constant of the complex between target and ligand, obtained from inhibition or displacement. The Emax is the size of the effect at its maximum, as opposed to the concentration needed.
